Measured values taken from ChEMBL document CHEMBL1136957, “Semisynthesis and antiproliferative evaluation of a series of 3'-aminoflavones” (Bioorg Med Chem Lett, 2009).
Calls of active or inactive are those of the source. No cut-off for these calls is given here.

Assays:
KB [1] = experiment: Cytotoxicity against human KB cells at 1 uM after 72 hrs by MTS assay; type: functional
HL-60 [2] = experiment: Induction of apoptosis in human HL60 cells assessed as caspase 3/7 activation at 100 uM relative to control; type: functional
Summary of the method: (§1)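 Apoptosis read in HL60 human leukemia cells as caspase 3/7 activity, using DEVD-AMC as substrate. Reported as the optimal compound concentration with fold activation.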

[3] = Inhibition of tubulin assembly
Summary of the method: (§2)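 Tubulin assembly inhibition run by the Zavala and Guenard method. Reported as percent inhibition at 6.6 x 10^-5 M, or as IC50 for selected compounds.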

HL-60 [4] = experiment: Induction of apoptosis in human HL60 cells assessed as caspase 3/7 activation at 0.1 uM relative to control; type: functional; summary of the method: as §1
[5] = Ratio of IC50 for drug to deoxypodophyllotoxin for tubulin assembly
Summary of the method: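 Inhibition of tubulin assembly was run by the Zavala and Guénard method. Compounds were screened at 6.6 × 10^-5 M, and an IC50 was determined only for the most antiproliferative ones. The value is that IC50 divided by the IC50 of deoxypodophyllotoxin, the reference.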

KB [6] = experiment: Cytotoxicity against human KB cells after 72 hrs by MTS assay; type: functional, cell-based
HL-60 [7] = experiment: Induction of apoptosis in human HL60 cells assessed as caspase 3/7 activation at 1 uM relative to control; type: functional; summary of the method: as §1
[8] = Inhibition of tubulin assembly at 66 uM; summary of the method: as §2
HL-60 [9] = experiment: Induction of apoptosis in human HL60 cells assessed as caspase 3/7 activation at 10 uM relative to control; type: functional; summary of the method: as §1

| SMILES | inhibition at 1 µM (KB [1]) [%] | fold change (FC) (HL-60 [2]) | IC50 (KB [6]) [nM] | fold change (FC) (HL-60 [7]) | further results |
| --- | --- | --- | --- | --- | --- |
| COc1ccc(-c2cc(=O)c3c(O)c(OC)c(OC)c(OC)c3o2)cc1 [GARDENIN B] | 28 | 3.8 |  |  |  |
| COc1cc(O)c2c(=O)cc(-c3ccc(OC)c(N)c3)oc2c1 | 30 | inactive |  |  |  |
| COc1ccc(-c2cc(=O)c3c(O)c(OC)c(OC)c(OC)c3o2)cc1[N+](=O)[O-] | 2 |  |  |  |  |
| COc1ccc(-c2oc3c(OC)c(OC)c(OC)c(O)c3c(=O)c2OC)cc1O | 92 |  | 20 |  | IC50 [3]: 10000 nM; fold change (FC) (HL-60 [4]): 5.7; Ratio IC50 [5]: 3 |
| COc1ccc(-c2oc3c(OC)c(OC)c(OC)c(O)c3c(=O)c2Br)cc1N | 55 |  |  | 3.6 |  |
| COc1ccc(-c2cc(=O)c3c(O)cc(O)cc3o2)cc1N | 7 | 4 |  |  |  |
| COc1ccc(-c2oc3c(OC)c(OC)c(OC)c(O)c3c(=O)c2Cl)cc1N | 86 |  | 140 | 4.5 | inhibition [8]: 15% |
| COc1ccc(-c2cc(=O)c3c(OC)c(OC)c(OC)c(OC)c3o2)cc1N | 6 | inactive |  |  |  |
| COc1ccc(-c2oc3c(OC)c(OC)c(OC)c(O)c3c(=O)c2Br)cc1[N+](=O)[O-] | 23 |  |  |  |  |
| COc1ccc(-c2cc(=O)c3c(OC)c(OC)c(OC)c(OC)c3o2)cc1[N+](=O)[O-] | 3 |  |  |  |  |
| COc1ccc(-c2cc(=O)c3c(OC)c(OC)c(OC)c(OC)c3o2)cc1 [TANGERETIN] | 12 | inactive |  |  |  |
| COc1ccc(-c2cc(=O)c3c(O)c(OC)c(OC)c(OC)c3o2)cc1N | 83 |  | 160 | 6 | inhibition [8]: 27% |
| COc1ccc(-c2cc(=O)c3c(O)c(OC)c(OC)c(OC)c3o2)cc1O |  |  | 80 | 3.8 | IC50 [3]: 86000 nM; fold change (FC) (HL-60 [9]): 5.2; Ratio IC50 [5]: 27 |
